# From ChEMBL document CHEMBL1140408 (J Med Chem, 2005)
# Columns and labels:
# [1] = biological target: T1, Transient receptor potential cation channel subfamily V member 1 (Rattus norvegicus, UniProt O35433); assay: Inhibitory effect on capsaicin (0.5 uM)-induced calcium uptake in rat DRG neurons upon incubation at RT for 10 minutes
# Method in brief: (§1)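 Neonatal Sprague–Dawley rat DRG neurons, dissociated with collagenase/trypsin and cultured 3 days with 200 ng/mL NGF (cytosine arabinoside for the first 2 days), were washed in Ca/Mg-free HBSS with 10 mM HEPES at pH 7.4. They were then given 45Ca2+ (10 µCi/mL), 0.5 µM capsaicin and compound for 10 min at room temperature, SDS-lysed and scintillation-counted.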
# [2] = biological target: T1, Transient receptor potential cation channel subfamily V member 1; assay: Inhibitory effect on capsaicin (0.5 uM)-induced calcium uptake in rat DRG neurons upon incubation at RT for 10 minutes; NE=Not effective; method in brief: as §1
# [3] = biological target: T2, Transient receptor potential cation channel subfamily V member 1 (Homo sapiens, UniProt Q8NER1); assay: Concentration required to antagonized capsaicin-induced calcium uptake at the transient receptor potential cation channel (subfamily V member 1) expressed in chinese hamster ovary cells; assay type: cell-based, CHO
# T2 sequence (Q8NER1 whole entry): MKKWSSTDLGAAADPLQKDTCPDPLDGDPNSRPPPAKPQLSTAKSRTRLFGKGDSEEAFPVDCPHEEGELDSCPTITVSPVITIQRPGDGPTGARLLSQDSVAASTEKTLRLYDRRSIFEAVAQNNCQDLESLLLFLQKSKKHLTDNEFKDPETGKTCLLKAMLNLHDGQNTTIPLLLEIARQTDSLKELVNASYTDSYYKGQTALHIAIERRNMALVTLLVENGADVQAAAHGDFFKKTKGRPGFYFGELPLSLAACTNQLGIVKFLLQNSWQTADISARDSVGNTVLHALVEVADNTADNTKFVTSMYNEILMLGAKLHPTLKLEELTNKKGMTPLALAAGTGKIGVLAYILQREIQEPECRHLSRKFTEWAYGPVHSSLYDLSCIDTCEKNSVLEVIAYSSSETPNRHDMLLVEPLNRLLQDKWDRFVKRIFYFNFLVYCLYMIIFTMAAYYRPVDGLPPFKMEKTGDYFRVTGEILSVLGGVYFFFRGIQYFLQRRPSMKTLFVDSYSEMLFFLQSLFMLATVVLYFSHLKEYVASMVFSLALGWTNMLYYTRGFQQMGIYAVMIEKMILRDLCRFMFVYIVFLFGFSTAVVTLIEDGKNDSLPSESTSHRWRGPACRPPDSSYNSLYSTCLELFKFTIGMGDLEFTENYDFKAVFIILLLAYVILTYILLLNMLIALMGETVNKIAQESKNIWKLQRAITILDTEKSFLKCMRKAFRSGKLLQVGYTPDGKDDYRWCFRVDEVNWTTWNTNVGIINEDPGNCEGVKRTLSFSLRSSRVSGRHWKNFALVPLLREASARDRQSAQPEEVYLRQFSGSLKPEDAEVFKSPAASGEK
# [4] = biological target: T2, Transient receptor potential cation channel subfamily V member 1; assay: Concentration required to inhibit [3H]RTX radioligand binding towards transient receptor potential cation channel (subfamily V, member 1) expressed in chinese hamster ovary cells; assay type: cell-based, CHO
# [5] = biological target: T1, Transient receptor potential cation channel subfamily V member 1; assay: Inhibitory effect on capsaicin (0.5 uM)-induced calcium uptake in rat DRG neurons upon incubation at RT for 10 minutes; NE = Not effective; method in brief: as §1
# T1 sequence (O35433 whole entry): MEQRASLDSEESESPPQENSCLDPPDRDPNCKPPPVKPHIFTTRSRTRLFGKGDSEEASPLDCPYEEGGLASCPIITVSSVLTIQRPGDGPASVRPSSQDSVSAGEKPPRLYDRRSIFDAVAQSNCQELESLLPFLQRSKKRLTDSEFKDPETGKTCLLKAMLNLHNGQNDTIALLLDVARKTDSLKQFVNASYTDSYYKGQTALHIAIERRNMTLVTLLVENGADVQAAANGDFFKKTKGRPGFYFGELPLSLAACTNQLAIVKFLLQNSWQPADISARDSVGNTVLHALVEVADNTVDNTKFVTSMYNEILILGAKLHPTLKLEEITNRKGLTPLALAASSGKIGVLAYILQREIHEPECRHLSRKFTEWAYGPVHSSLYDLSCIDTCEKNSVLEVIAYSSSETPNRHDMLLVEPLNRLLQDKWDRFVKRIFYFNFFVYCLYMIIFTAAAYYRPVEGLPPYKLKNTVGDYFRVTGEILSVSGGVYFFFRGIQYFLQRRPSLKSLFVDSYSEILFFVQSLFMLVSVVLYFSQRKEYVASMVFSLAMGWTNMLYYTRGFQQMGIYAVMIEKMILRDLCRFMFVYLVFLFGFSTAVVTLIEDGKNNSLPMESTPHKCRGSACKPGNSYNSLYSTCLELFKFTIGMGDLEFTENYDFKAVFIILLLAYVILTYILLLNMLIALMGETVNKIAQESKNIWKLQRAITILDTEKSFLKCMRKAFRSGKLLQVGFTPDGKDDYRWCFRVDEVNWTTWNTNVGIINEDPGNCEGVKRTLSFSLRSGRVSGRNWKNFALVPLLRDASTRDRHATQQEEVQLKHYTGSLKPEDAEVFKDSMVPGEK
IC50 [1] [nM],SMILES,other results
> 30000,CCOC(=O)CNc1ccc(CNC(=S)NCc2ccc(C(C)(C)C)cc2)cc1F,
10900,COCC(=O)Nc1ccc(CNC(=S)NCc2ccc(C(C)(C)C)cc2)cc1F,
80,CC(C)(C)c1ccc(C/N=C(\S)NCc2ccc(NS(C)(=O)=O)c(Br)c2)cc1,
1600,CC(C)(C)c1ccc(N/C(S)=N/Cc2ccc(NS(C)(=O)=O)c(F)c2)cc1,
> 30000,CS(=O)(=O)Nc1ccc(CNC(=S)NCc2ccc(-c3ccccc3)cc2)cc1F,
> 30000,CC(C)OC(=O)c1cc(C/N=C(\S)NCc2ccc(C(C)(C)C)cc2)ccc1NS(C)(=O)=O,
1300,Cc1cccc(CNC(=S)NCc2ccc(NS(C)(=O)=O)c(F)c2)c1,
730,CC(C)(C)c1ccc(C/N=C(\NC#N)NCc2ccc(NS(C)(=O)=O)c(F)c2)cc1,
6200,CCOC(=O)N/C(=N\Cc1ccc(NS(C)(=O)=O)c(F)c1)NCc1ccc(C(C)(C)C)cc1,
1800,CC(C)(C)c1ccc(CNC(=S)NCc2ccc3[nH]ccc3c2)cc1,
2500,CS(=O)(=O)Nc1ccc(C/N=C(\S)NC(c2ccccc2)c2ccccc2)cc1F,
50,CC(C)(C)c1ccc(CNC(=S)NCc2ccc3nn[nH]c3c2)cc1,
520,CC(C)c1ccc(C/N=C(\S)NCc2ccc(NS(C)(=O)=O)c(F)c2)cc1,
670,Cc1ccccc1C/N=C(\S)NCc1ccc(NS(C)(=O)=O)c(F)c1,
200,CC(C)(C)c1cc(CNC(=S)NCc2ccc(NS(C)(=O)=O)c(F)c2)cc(C(C)(C)C)c1,

# Continued, compound first:
SMILES,IC50 [1] [nM],other results
COC(=O)CNc1ccc(CNC(=S)NCc2ccc(C(C)(C)C)cc2)cc1F,3600,
CC(C)(C)c1ccccc1C/N=C(\S)NCc1ccc(NS(C)(=O)=O)c(F)c1,,IC50 [2]: Not Active
COC(=O)Nc1ccc(C/N=C(\S)NCc2ccc(C(C)(C)C)cc2)cc1F,,IC50 [2]: Not Active
CC(C)(C)c1ccc(CNC(=S)NCc2ccc(NS(C)(=O)=O)c(F)c2)cc1,,EC50 [3]: 8 nM; IC50 [4]: 54 nM
CS(=O)(=O)Nc1ccc(C/N=C(\S)Nc2c3ccccc3cc3ccccc23)cc1F,1100,
CC(C)(C)c1ccc(C(C)(C)/N=C(\S)NCc2ccc(NS(C)(=O)=O)c(F)c2)cc1,> 30000,
Cc1ccc(C/N=C(\S)NCc2ccc(NS(C)(=O)=O)c(F)c2)cc1,1500,
CC(C)(C)c1ccc(CNC(=S)NCc2ccc(NC(=O)C(F)(F)F)c(F)c2)cc1,> 30000,
CONC(=O)c1cc(C/N=C(\S)NCc2ccc(C(C)(C)C)cc2)ccc1NS(C)(=O)=O,> 30000,
CS(=O)(=O)Nc1ccc(C/N=C(\S)NCc2ccc(I)cc2)cc1F,630,
CCCCc1ccc(CNC(=S)NCc2ccc(NS(C)(=O)=O)c(F)c2)cc1,470,
CCOC(=O)Nc1ccc(C/N=C(\S)NCc2ccc(C(C)(C)C)cc2)cc1F,> 30000,
CCCc1ccc(CNC(=S)NCc2ccc(NS(C)(=O)=O)c(F)c2)cc1,460,
CC(C)(C)c1ccc(C/N=C(\S)NCc2ccc3c(c2)OCO3)cc1,,IC50 [5]: Not Active
CC(C)(C)NC(=S)NCc1ccc(NS(C)(=O)=O)c(F)c1,> 30000,
CC(C)(C)c1ccc(CNC(=S)NCc2ccc(NS(C)(=O)=O)c([N+](=O)[O-])c2)cc1,71,
CC(C)(C)c1ccc(CCNC(=S)NCc2ccc(NS(C)(=O)=O)c(F)c2)cc1,370,
CC(C)(C)c1ccc(CCC/N=C(\S)NCc2ccc(NS(C)(=O)=O)c(F)c2)cc1,2000,
CC(C)(C)c1ccc(C/N=C(\S)NCc2ccc(NS(C)(=O)=O)c(C#N)c2)cc1,5900,
CC(C)(C)c1ccc(C/N=C(\S)NCc2ccc(N)c(F)c2)cc1,,IC50 [2]: Not Active
CCc1ccc(C/N=C(\S)NCc2ccc(NS(C)(=O)=O)c(F)c2)cc1,1100,
CC(C)(C)c1ccc(C/N=C(\S)NCc2ccc(NCC(=O)O)c(F)c2)cc1,,IC50 [5]: Not Active
CC(C)(C)c1ccc(CNC(=S)NCc2ccc3nc[nH]c3c2)cc1,790,
CS(=O)(=O)Nc1ccc(C/N=C(\S)NCc2ccc(Br)cc2)cc1F,570,
CS(=O)(=O)Nc1ccc(CN=C(S)NCc2cccc3ccccc23)cc1F,2600,
CC(C)(C)c1ccc(CNC(=S)NCc2ccc(NS(C)(=O)=O)c(I)c2)cc1,41,
CC(C)(C)c1ccc(C/N=C(\S)NCc2ccc(NS(C)(=O)=O)c(C(=O)NO)c2)cc1,> 30000,
